Experimental findings from PubChem BioAssay are described below.

Calls of active or inactive are those of the source.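 How the source made its calls, unless noted: active means fluorescence slope after compound addition differing from the mean of all tested samples at 99.7% confidence, mostly higher but some lower; inactive means the rest.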

The nature of test [1]: inhibitors of TNFa-induced NFkB p65 translocation, primary screen, imaging, HUVEC, MLSMR starter and 10KST1 sets (AID 438;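 active means inhibition above 20% together with a positive visual image hit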;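 further: compound added about 3h40 before a 20 min TNFalpha stimulation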;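 on inhibition: signal is the nuclear over cytoplasmic p65 intensity ratio per well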). Particulars: HUVEC TNFa-induced p65 nuclear translocation; cell count: measured here: nuclei count (cytotoxicity indicator), at 2.08 µM; inhibition: at 2 µM, stronger effect = higher value, 0% TNFa-plus-vehicle, 100% no-TNFa wells.
Test [2] in a line: inhibitors of mutant huntingtin aggregation, primary screen, imaging, exon1htt(103Q)mCFP cells, high-content imaging (AID 483;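 active means visual image review flags a hit and inhibition of aggregation exceeds 20%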;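 further: compound exposure lasted 3 days before fixation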;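 on nuclei count: percent of the per-plate median nuclei count of sample wells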). Particulars: exon1htt(103Q)mCFP cell line, aggregate imaging, at 2 µM; inhibition of aggregation: stronger effect = higher value; nuclei count: measured here: cell count, toxicity.
A short description of test [3]: inhibitors of E-selectin induction by TNFa, primary screen, imaging, HUVEC, immunofluorescence, MLSMR starter and 10KST1 sets (AID 487;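 active means visually confirmed hit in the image check and inhibition above 20%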;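 on inhibition: signal is fraction of cell area covered by stained E-selectin grains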;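 on nuclei count: 100% = median nuclei count of all wells on the same plate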). Particulars: HUVEC TNFalpha-induced E-selectin immunofluorescence imaging, at 2 µM; inhibition: stronger effect = higher value; nuclei count: measured here: cell number, toxicity.
Test [4] addresses Voltage-gated potassium channel subunit beta-2 (Rattus norvegicus) (UniProt P62483). The test is described as follows: KvBeta enzyme negative modulators, primary screen, biochemical, NADPH fluorescence (AID 622;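 active means fluorescence slope higher than the sample average by over 3 SD, cut at about -0.22 in these data, passing the limit was not always enough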;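 further: slope of raw intensity against log time taken from 70 to 1610 s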). Particulars: recombinant KvBeta, 4-cyanobenzaldehyde reduction, at 10 µM, stronger effect = higher value.
For test [5] the target is unchanged. The test is described as follows: KvBeta positive modulators, primary screen, biochemical, NADPH fluorescence (AID 623;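 active means NADPH fluorescence slope more negative than the mean of all samples by about 3 SD, 99.7% confidence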;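 further: fluorescence intensity change per second fitted from 20 to 320 s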). Conditions: Recombinant KvBeta, NADPH fluorescence decrease slope, 10 min; at 10 µM; stronger effect = lower value.
The target in test [6] is Muscarinic acetylcholine receptor M4 (Homo sapiens) (UniProt P08173). Description: compounds altering M4/GIRK thallium flux, either direction, primary screen, M4 allosteric agonist project, cell-based, HEK293 M4/GIRK, BTC-AM (AID 625).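 Further: thallium influx through GIRK channels coupled to M4 in HEK293 cells with BTC-AM dye.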 Conditions: at 10 µM, actives lie on both sides. The method in brief: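 System: HEK293 cells with M4 receptor and GIRK channels | Incubation: Cells overnight at 37 °C, BTC-AM loading 1 h, reads 2 min total | Technique: Kinetic BTC-AM fluorescence sampled at 1 Hz, 10 s pre-addition baseline | Measure: Post-addition slope, 15–24 s, of baseline-normalized fluorescence | Control set: Carbachol positive, DMSO negative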
Muscarinic acetylcholine receptor M4 (Homo sapiens), sequence (P08173 whole entry, looked up): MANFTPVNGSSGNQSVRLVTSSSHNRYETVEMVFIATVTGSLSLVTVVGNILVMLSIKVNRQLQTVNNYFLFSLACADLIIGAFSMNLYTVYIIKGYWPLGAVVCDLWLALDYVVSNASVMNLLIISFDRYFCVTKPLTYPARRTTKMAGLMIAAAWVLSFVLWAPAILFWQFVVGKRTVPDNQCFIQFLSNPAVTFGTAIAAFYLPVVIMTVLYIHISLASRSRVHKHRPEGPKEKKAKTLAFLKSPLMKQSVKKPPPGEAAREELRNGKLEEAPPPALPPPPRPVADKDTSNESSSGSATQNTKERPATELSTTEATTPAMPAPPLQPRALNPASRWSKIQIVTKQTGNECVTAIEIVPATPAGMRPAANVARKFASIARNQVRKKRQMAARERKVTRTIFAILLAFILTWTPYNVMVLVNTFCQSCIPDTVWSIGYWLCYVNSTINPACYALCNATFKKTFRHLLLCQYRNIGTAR

A short description of test [7]: inhibitors of Sendai virus-induced IRF3 signaling, primary screen, TLR/RLR signaling modifier project, cell-based, Sendai virus stimulus, luciferase, 10K MLSCN set (AID 602276;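 active means inhibition at or above 50% at 10 µM; inactive means inhibition below 50%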;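 further: firefly luciferase from ISG56 promoter only with Renilla not read in this screen; 0% = Sendai virus plus DMSO and 100% = medium plus DMSO without virus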). Conditions: HEK293 RL24 IRF3 luciferase reporter, at 10 µM, stronger effect = higher value.
Test [8] can be described thus: inhibitors of poly I:C-induced TLR3 signaling, primary screen, cell-based, poly I:C stimulus, luciferase, 10K MLSCN set (AID 602277;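 active means inhibition of the reporter signal at or above 50%; inactive means inhibition below 50%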). Conditions: HEK293-TLR3 RL24 IRF3 luciferase reporter, at 10 µM, stronger effect = higher value. For orientation: Reporter assays use an easily measured gene product as a stand-in for the process of interest.

Voltage-gated potassium channel subunit beta-2 (Rattus norvegicus), sequence (P62483 whole entry, looked up): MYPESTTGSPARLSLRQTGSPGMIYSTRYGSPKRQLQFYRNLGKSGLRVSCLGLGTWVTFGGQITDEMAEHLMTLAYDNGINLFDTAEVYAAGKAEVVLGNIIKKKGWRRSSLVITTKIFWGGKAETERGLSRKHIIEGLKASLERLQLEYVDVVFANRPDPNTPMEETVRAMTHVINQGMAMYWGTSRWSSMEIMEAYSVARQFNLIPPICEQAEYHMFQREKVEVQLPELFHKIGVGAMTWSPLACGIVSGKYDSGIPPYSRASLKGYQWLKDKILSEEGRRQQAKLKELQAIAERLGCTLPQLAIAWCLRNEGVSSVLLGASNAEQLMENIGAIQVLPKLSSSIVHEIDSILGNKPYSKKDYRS

As to `CN(C)Cc1c(O)ccc2oc(Cc3ccccc3)cc12`, the cell count in test [1] was determined as 676. Besides, the inhibition was -9.1% (inactive) in test [1], -12.9% (inactive) in test [3], 22.6% (inactive) in test [7] and 22.2% (inactive) in test [8]. In addition, the inhibition of aggregation in test [2] is 14.8% (inactive). For the same molecule, the nuclei count in test [2] amounted to 65.8%; in test [3], 104%. Moreover, the fluorescence slope is -0.533 (inactive) in test [4] and 0.00447 (inactive) in test [6]. In addition, in test [5], the NADPH fluorescence slope is -6.9e-06 (inactive).

As for `CCCCC(c1nnnn1C1CCCC1)N1CCN(C2CCCCC2)CC1` (centres undefined), in test [1], the cell count came out at 625. For the same molecule, the inhibition in test [1] is -40.8% (inactive); in test [3], -57.4% (inactive); in test [7] it was 10% (inactive); in test [8] it was 39.4% (inactive). For the same molecule, in test [2], the inhibition of aggregation was -12% (inactive). For the same molecule, the nuclei count was determined as 100% in test [2] and 111% in test [3]. For the same molecule, the fluorescence slope in test [4] is -0.314 (inactive); in test [6], 0.00481 (inactive). Moreover, the NADPH fluorescence slope in test [5] was -3.5e-05 (inactive).

`CC(C)OC(=O)CSc1nnnn1-c1ccc2c(c1)OCCO2`: the cell count in test [1] was 294. For the same molecule, the inhibition in test [1] is -9.9% (inactive); in test [3], -0.1% (inactive); in test [7] it was -0.252% (inactive); in test [8] it was -97.9% (inactive). For the same molecule, the inhibition of aggregation in test [2] was -2.7% (inactive). Also, the nuclei count in test [2] was determined as 111%; in test [3], 118%. The fluorescence slope in test [4] is -0.228 (inactive); in test [6], 0.00598 (inactive). Also, the NADPH fluorescence slope in test [5] was -3.6e-05 (inactive).

In the case of `O=C(CCn1nc(-c2ccc(Cl)cc2)ccc1=O)N1CCN(c2ccccn2)CC1`, the cell count in test [1] worked out at 244. For the same molecule, the inhibition in test [1] was -0.9% (inactive); in test [3] it was 36.1% (inactive); in test [7], 7.53% (inactive); in test [8], 10.9% (inactive). The inhibition of aggregation in test [2] is 26.9% (inactive). Moreover, the nuclei count in test [2] was found to be 100%; in test [3], 98.7%. The fluorescence slope in test [4] was -0.582 (inactive); in test [6], 0.00547 (inactive). Moreover, the NADPH fluorescence slope in test [5] was -8.6e-06 (inactive).

Consider `Cc1ncoc1C(=O)Nc1cccc(Cl)c1C`, for which the cell count in test [1] amounted to 540. In addition, the inhibition in test [1] is -14.2% (inactive); in test [3], -38.5% (inactive); in test [7], -22.6% (inactive); in test [8], -46.1% (inactive). Also, the inhibition of aggregation in test [2] was 52.7% (active). Also, the figures for the nuclei count in test [2] and in test [3] were 56.4% and 116%, respectively. The fluorescence slope is -0.302 (inactive) in test [4] and 0.00599 (inactive) in test [6]. Besides, the NADPH fluorescence slope in test [5] is 8.7e-06 (inactive).

On to `O=C(C1CCN(S(=O)(=O)N2CCC3(CC2)OCCO3)CC1)N1CCOCC1`, for which the cell count in test [1] amounted to 648. The inhibition in test [1] was 14.8% (inactive); in test [3], 28.9% (inactive); in test [7], -6.46% (inactive); in test [8], -2.34% (inactive). The inhibition of aggregation in test [2] was 17.5% (inactive). Further, the nuclei count in test [2] came to 89.1%; in test [3], 96.9%. The values for the fluorescence slope in test [4] and in test [6] were -0.571 (inactive) and 0.00319 (inactive), respectively. In addition, the NADPH fluorescence slope in test [5] is -8.3e-05 (inactive).

Regarding `CSc1ccccc1NS(=O)(=O)c1ccccc1`, the cell count in test [1] is 558. The inhibition was -1% (inactive) in test [1], -8.2% (inactive) in test [3], 13% (inactive) in test [7] and 12.9% (inactive) in test [8]. The inhibition of aggregation in test [2] is -14.6% (inactive). Also, the nuclei count in test [2] was found to be 96.9%; in test [3], 105%. For the same molecule, the fluorescence slope in test [4] was -0.454 (inactive); in test [6], 0.00445 (inactive). In test [5], the NADPH fluorescence slope is 1.4e-05 (inactive).

Turning to `O=C(Cn1nc(-c2ccc(Cl)cc2)ccc1=O)NCCCN1CCN(Cc2ccccc2)CC1`, in test [1], the cell count was 518. The inhibition in test [1] is 10.6% (inactive); in test [3], -351% (inactive); in test [7], -9.82% (inactive); in test [8], -23.5% (inactive). The inhibition of aggregation in test [2] was -12.5% (inactive). Also, the nuclei count in test [2] was found to be 97.4%; in test [3] it was 135%. Besides, the fluorescence slope in test [4] is -0.585 (inactive); in test [6], 0.00673 (inactive). Besides, the NADPH fluorescence slope in test [5] was 3e-05 (inactive).

`Cc1ccc(CNC(=O)CSc2n[nH]c(N)n2)cc1`: the cell count in test [1] stood at 498. Further, the inhibition in test [1] is -7.2% (inactive); in test [3], -21.8% (inactive); in test [7], 15.9% (inactive); in test [8], 20.6% (inactive). In addition, in test [2], the inhibition of aggregation is 20% (inactive). Further, the values for the nuclei count in test [2] and in test [3] were 44.8% and 136%, respectively. Further, the results for the fluorescence slope in test [4] and in test [6] were -0.579 (inactive) and 0.00347 (inactive), respectively. Further, in test [5], the NADPH fluorescence slope is -6.4e-05 (inactive).

Turning to `Cc1cc(NC(=O)CSc2nc3ccsc3c(=O)n2NC(=O)c2ccccc2)no1`, in test [1], the cell count is 317. Also, the inhibition was -1.2% (inactive) in test [1], -234% (inactive) in test [3], -39.7% (inactive) in test [7] and -61.1% (inactive) in test [8]. Besides, in test [2], the inhibition of aggregation is -4.7% (inactive). The nuclei count in test [2] amounted to 102%; in test [3], 117%. The fluorescence slope in test [4] was -0.449 (inactive); in test [6] it was 0.00651 (inactive). Besides, in test [5], the NADPH fluorescence slope was 9e-05 (inactive).

With `CCOCCCNc1ncnc2c1[nH]c1ccccc12`, the cell count in test [1] stood at 252. In addition, the inhibition in test [1] was 7.8% (inactive); in test [3] it was -49.2% (inactive); in test [7], -24.7% (inactive); in test [8], -100% (inactive). The inhibition of aggregation in test [2] is -7.5% (inactive). Also, the values for the nuclei count in test [2] and in test [3] were 72.9% and 109%, respectively. Besides, the fluorescence slope was -0.513 (inactive) in test [4] and 0.00341 (inactive) in test [6]. The NADPH fluorescence slope in test [5] is -0.000137 (inactive).

As for `COc1ccccc1C(=O)N1CCCC(c2nc(-c3cc(OC)c(OC)c(OC)c3)no2)C1` (centres undefined), in test [1], the cell count was 307. In addition, the inhibition in test [1] is 0.5% (inactive); in test [3], 19.1% (inactive); in test [7], 12.4% (inactive); in test [8], 16.1% (inactive). In test [2], the inhibition of aggregation is -0.4% (inactive). The nuclei count in test [2] stood at 120%; in test [3] it was 100%. The fluorescence slope in test [4] was -0.474 (inactive); in test [6] it was 0.0058 (inactive). Further, in test [5], the NADPH fluorescence slope is -3.6e-05 (inactive).

`Cc1ccc(S(=O)(=O)N(C)Cc2cc3ccccc3[nH]c2=O)cc1`: in test [1], the cell count came to 544. Moreover, the inhibition in test [1] is -5% (inactive); in test [3] it was 29.4% (inactive); in test [7] it was 8.78% (inactive); in test [8], 70.5% (active). In test [2], the inhibition of aggregation is 12.8% (inactive). For the same molecule, the nuclei count in test [2] came to 99.8%; in test [3], 104%. Moreover, the fluorescence slope was -0.52 (inactive) in test [4] and 0.00517 (inactive) in test [6]. For the same molecule, in test [5], the NADPH fluorescence slope was -0.000101 (inactive).

With `CCc1nnc(NC(=O)OCc2ccccc2)s1`, the cell count in test [1] was determined as 414. Further, the inhibition in test [1] was 8.1% (inactive); in test [3] it was -59.3% (inactive); in test [7], -17.2% (inactive); in test [8], -43.4% (inactive). Further, the inhibition of aggregation in test [2] is 0.2% (inactive). In addition, the nuclei count in test [2] is 99.3%; in test [3], 120%. In addition, the fluorescence slope is -0.579 (inactive) in test [4] and 0.00857 (inactive) in test [6]. Moreover, the NADPH fluorescence slope in test [5] was -1.5e-05 (inactive).

As usually defined, the inhibition is the drop in the measured response relative to a control, in per cent.
